Results: ChEMBL document CHEMBL3580600, “Design, Synthesis, and Evaluation of 4- and 5-Substituted o-(Octanesulfonamido)benzoic Acids as Inhibitors of Glycerol-3-Phosphate Acyltransferase” (Medchemcomm, 2014)

Target: T1, Glycerol-3-phosphate acyltransferase 1, mitochondrial (Mus musculus, UniProt Q61586)
T1 sequence (Q61586 whole entry): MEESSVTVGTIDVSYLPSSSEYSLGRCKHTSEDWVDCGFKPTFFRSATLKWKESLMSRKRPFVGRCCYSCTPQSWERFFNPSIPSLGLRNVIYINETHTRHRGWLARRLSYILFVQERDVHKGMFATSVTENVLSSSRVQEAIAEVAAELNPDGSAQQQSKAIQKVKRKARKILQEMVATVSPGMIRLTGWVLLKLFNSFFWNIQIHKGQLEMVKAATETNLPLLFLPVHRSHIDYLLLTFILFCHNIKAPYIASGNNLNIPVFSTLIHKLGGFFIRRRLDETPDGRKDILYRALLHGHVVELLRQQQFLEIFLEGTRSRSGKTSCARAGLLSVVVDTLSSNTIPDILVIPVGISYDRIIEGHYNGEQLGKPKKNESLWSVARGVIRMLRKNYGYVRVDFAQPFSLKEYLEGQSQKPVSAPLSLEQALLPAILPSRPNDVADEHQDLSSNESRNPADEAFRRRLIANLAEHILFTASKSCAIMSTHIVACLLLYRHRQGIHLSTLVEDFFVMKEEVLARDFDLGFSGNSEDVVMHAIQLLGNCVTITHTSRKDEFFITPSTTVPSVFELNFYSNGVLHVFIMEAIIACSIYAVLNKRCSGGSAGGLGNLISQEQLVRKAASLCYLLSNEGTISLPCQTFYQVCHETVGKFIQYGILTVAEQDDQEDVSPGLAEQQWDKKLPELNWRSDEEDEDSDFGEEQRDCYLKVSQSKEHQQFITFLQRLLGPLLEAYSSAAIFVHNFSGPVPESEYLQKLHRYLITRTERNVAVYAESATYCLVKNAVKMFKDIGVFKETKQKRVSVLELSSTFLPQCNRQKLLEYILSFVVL
Assay: Inhibition of GPAT in BALB/c mouse mitochondria using 14C-labeled glycerol-3-phosphate and palmitoyl-CoA incubated for 10 mins by scintillation counting method
Outline: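 Mitochondria isolated from freshly harvested BALB/c mouse liver by differential centrifugation (1000 × g, then 3500 × g, twice) and resuspended in HEPES pH 7.4 storage buffer. Reaction in 75 mM Tris/HCl pH 7.4, 4 mM MgCl₂, 2 mg/mL BSA, 14C-glycerol-3-phosphate (7.6 mCi/mmol), 50 μM palmitoyl-CoA. Inhibitor 0–40 μg/mL in DMSO. Triplicates. IC50 taken relative to DMSO vehicle control activity.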

SMILES	IC50 [µM]
CCCCCCCCS(=O)(=O)Nc1cc(CCc2ccccc2)ccc1C(=O)O	37.5
CCCCCCCCS(=O)(=O)Nc1ccc(-c2ccccc2F)cc1C(=O)O	34.6
CCCCCCCCS(=O)(=O)Nc1ccc(/C=C/c2ccc(OC)cc2)cc1C(=O)O	37.1
CCCCCCCCS(=O)(=O)Nc1ccc(-c2ccc(-c3ccccc3)cc2)cc1C(=O)O	29.1
CCCCCCCCS(=O)(=O)Nc1ccc(CCc2ccccc2)cc1C(=O)O	37.5
CCCCCCCCS(=O)(=O)Nc1ccc(-c2ccccc2O)cc1C(=O)O	61.7
CCCCCCCCS(=O)(=O)Nc1ccc(C(=O)c2ccc(OC)cc2)cc1C(=O)O	44.3
CCCCCCCCS(=O)(=O)Nc1ccc(-c2cccc(F)c2)cc1C(=O)O	37.6
CCCCCCCCS(=O)(=O)Nc1cc(-c2ccccc2Cl)ccc1C(=O)O	26.9
CCCCCCCCS(=O)(=O)Nc1ccc(C(=O)c2ccc(CCCC)cc2)cc1C(=O)O	31.7
CCCCCCCCS(=O)(=O)Nc1cc(-c2cccc(F)c2)ccc1C(=O)O	32.6
CCCCCCCCS(=O)(=O)Nc1ccc(CCc2ccc(OC)cc2)cc1C(=O)O	26.3
CCCCCCCCS(=O)(=O)Nc1cc(-c2ccc(O)cc2)ccc1C(=O)O	64.8
CCCCCCCCS(=O)(=O)Nc1ccc(-c2ccc(O)cc2)cc1C(=O)O	47.3
CCCCCCCCS(=O)(=O)Nc1cc(-c2ccccc2F)ccc1C(=O)O	47.2
CCCCCCCCS(=O)(=O)Nc1ccc(-c2ccccc2OC)cc1C(=O)O	27.6
CCCCCCCCS(=O)(=O)Nc1ccc(-c2ccc(OC)cc2)cc1C(=O)O	19.5
CCCCCCCCS(=O)(=O)Nc1cc(/C=C/c2ccccc2)ccc1C(=O)O	38
CCCCCCCCS(=O)(=O)Nc1ccc(C(=O)c2ccccc2OC)cc1C(=O)O	59.2
CCCCCCCCS(=O)(=O)Nc1cc(/C=C/c2ccc(OC)cc2)ccc1C(=O)O	38.7
CCCCCCCCS(=O)(=O)Nc1cc(CCc2ccc(OC)cc2)ccc1C(=O)O	43

The next compounds have a lower IC50 than those just listed; values first:

IC50 [µM]	SMILES
18.1	CCCCCCCCS(=O)(=O)Nc1cc(-c2ccc(Cl)cc2)ccc1C(=O)O
17.1	CCCCCCCCS(=O)(=O)Nc1cc(-c2ccccc2-c2ccccc2)ccc1C(=O)O
16.3	CCCCCCCCS(=O)(=O)Nc1ccc(/C=C/c2ccccc2)cc1C(=O)O
16.1	CCCCCCCCS(=O)(=O)Nc1cc(-c2ccccc2OC)ccc1C(=O)O
15.8	CCCCCCCCS(=O)(=O)Nc1cc(C(=O)c2ccc(CCCC)cc2)ccc1C(=O)O
15.7	CCCCCCCCS(=O)(=O)Nc1cc(-c2ccc(CCCC)cc2)ccc1C(=O)O
13.8	CCCCCCCCS(=O)(=O)Nc1cc(-c2cccc(Cl)c2)ccc1C(=O)O
13.5	CCCCCCCCS(=O)(=O)Nc1cc(-c2ccc(-c3ccccc3)cc2)ccc1C(=O)O
13.3	CCCCCCCCS(=O)(=O)Nc1cc(-c2ccc(OC)cc2)ccc1C(=O)O
13	CCCCCCCCS(=O)(=O)Nc1ccc(C(=O)c2ccc(-c3ccccc3)cc2)cc1C(=O)O
10.1	CCCCCCCCS(=O)(=O)Nc1ccc(-c2ccccc2-c2ccccc2)cc1C(=O)O
9.2	CCCCCCCCS(=O)(=O)Nc1ccc(-c2ccc(Cl)cc2)cc1C(=O)O
9	CCCCCCCCS(=O)(=O)Nc1ccc(-c2ccc(CCCC)cc2)cc1C(=O)O
8.9	CCCCCCCCS(=O)(=O)Nc1ccc(-c2cccc(Cl)c2)cc1C(=O)O
8.5	CCCCCCCCS(=O)(=O)Nc1cc(C(=O)c2ccc(-c3ccccc3)cc2)ccc1C(=O)O
